Results on 15 compounds are retold here after PubChem BioAssay.

A short description of assay [1]: Her2 expression decrease, cell viability multiplex – SKBR3 breast tumor cells, AlphaScreen, ATP viability, primary screen (AID 461;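 active means Her2 level under about 52% in both replicate screens, with viability over 70% of control, limit read from the data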;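 on Her2 level: lower value means less Her2 protein in the cells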;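 on viability: percent of carrier control wells set as 100% viability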). To be noted: SKBR3 Her2 protein level, 18-24 h, measured here: SKBR3 viability, ATP luminescence, at 10 µM.
Assay [2] deals with Receptor tyrosine-protein kinase erbB-2 (Homo sapiens) (UniProt P04626). Described as above. To be noted: 18-24 h, at 10 µM, stronger effect = lower value.
Assay [3] is described as follows: reduced viability of SK-BR-3 breast cancer cells – cell-based, 24 h, human, pilot screen (AID 572;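 active means viability at or below 10% of carrier control in both of two separate runs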;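 further: compound exposure lasted between 18 and 24 h rather than exactly 24 h; 100% = carrier-treated control wells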). To be noted: SK-BR-3 viability, CellTiter-Glo luminescence, at 10 µM, stronger effect = lower value.
Assay [4] can be described thus: HUVEC growth inhibition – cell-based, human, primary screen (AID 575;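 active means viability at or below 30% in both replicate assays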;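 further: 100% = median of untreated cell wells with 0.1% DMSO on each plate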). To be noted: HUVEC proliferation, CellTiter-Glo luminescence, 72 h; at 10 µM; stronger effect = lower value. Put shortly:
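Assay system: Primary human umbilical vein endothelial cells | Quantity: 1250 cells per well | Medium: Supplemented EBM, 2% fetal bovine serum | Detection: CellTiter-Glo luminescence measuring cellular ATP | Read-out: % viability vs DMSO wells | Plate: Collagen-coated 384-well format | Times: 72 h exposure, 37 °C, 5% CO2, 30 min RT equilibration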

A short description of assay [5]: H69AR cell proliferation blockers – human, duplicate replicates, primary screen (AID 580;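 active means viability at or under a set limit in both replicates, limit being median viability minus 3 SD, cut at about 48% in these data, passing the limit was not always enough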;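 further: 100% = mean luminescence of untreated wells and 0% = no signal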). To be noted: H69AR lung tumor cells viability, ATP luminescence, 72 h; at 10 µM; stronger effect = lower value.
Assay [6] is described as follows: MRP1 drug-resistance reversers in H69AR cells – cell-based, doxorubicin co-treatment, pilot screen (AID 601). To be noted: CellTiter-Glo, 72 h, at 10 µM; for differential viability (reversal): stronger effect = higher value.
Assay [7] can be described thus: yeast transport mutant growth inhibition pilot in 384-well plates, post-Golgi transport modulator project (AID 636; in the data active means inhibition above about 31%). To be noted: absorbance 615 nm, about 18 h, stronger effect = higher value.
Assay [8] is described as follows: growth suppression of yeast trafficking mutant, preliminary HTS, modulators of trafficking downstream of Golgi apparatus project, 1536-format plate, OD 615 nm (AID 637; in the data active means inhibition above about 30%). To be noted: yeast transport mutant growth, absorbance 615 nm, 18 h; stronger effect = higher value.
Setting [9] is: H69AR cells + 2 uM doxorubicin, measured here: viability with 2 uM doxorubicin, stronger effect = lower value.
[10] abbreviates: H69AR cells, compound alone cytotoxicity.

Calls of active or inactive are those of the source.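 How the source made its calls, unless noted: active means viability loss from added drug above about 55%, and viability with drug at most 40%, in both replicates (limit read from the data, passing the limit was not always enough); inconclusive means both conditions met in only one replicate; inactive means neither replicate meets both conditions.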

Broadly, the viability is a read-out of living cells in per cent, often relative to untreated cells. By inhibition is commonly meant the drop in the measured response relative to a control, in per cent.

Chain of Receptor tyrosine-protein kinase erbB-2 (Homo sapiens) (P04626 whole entry, looked up): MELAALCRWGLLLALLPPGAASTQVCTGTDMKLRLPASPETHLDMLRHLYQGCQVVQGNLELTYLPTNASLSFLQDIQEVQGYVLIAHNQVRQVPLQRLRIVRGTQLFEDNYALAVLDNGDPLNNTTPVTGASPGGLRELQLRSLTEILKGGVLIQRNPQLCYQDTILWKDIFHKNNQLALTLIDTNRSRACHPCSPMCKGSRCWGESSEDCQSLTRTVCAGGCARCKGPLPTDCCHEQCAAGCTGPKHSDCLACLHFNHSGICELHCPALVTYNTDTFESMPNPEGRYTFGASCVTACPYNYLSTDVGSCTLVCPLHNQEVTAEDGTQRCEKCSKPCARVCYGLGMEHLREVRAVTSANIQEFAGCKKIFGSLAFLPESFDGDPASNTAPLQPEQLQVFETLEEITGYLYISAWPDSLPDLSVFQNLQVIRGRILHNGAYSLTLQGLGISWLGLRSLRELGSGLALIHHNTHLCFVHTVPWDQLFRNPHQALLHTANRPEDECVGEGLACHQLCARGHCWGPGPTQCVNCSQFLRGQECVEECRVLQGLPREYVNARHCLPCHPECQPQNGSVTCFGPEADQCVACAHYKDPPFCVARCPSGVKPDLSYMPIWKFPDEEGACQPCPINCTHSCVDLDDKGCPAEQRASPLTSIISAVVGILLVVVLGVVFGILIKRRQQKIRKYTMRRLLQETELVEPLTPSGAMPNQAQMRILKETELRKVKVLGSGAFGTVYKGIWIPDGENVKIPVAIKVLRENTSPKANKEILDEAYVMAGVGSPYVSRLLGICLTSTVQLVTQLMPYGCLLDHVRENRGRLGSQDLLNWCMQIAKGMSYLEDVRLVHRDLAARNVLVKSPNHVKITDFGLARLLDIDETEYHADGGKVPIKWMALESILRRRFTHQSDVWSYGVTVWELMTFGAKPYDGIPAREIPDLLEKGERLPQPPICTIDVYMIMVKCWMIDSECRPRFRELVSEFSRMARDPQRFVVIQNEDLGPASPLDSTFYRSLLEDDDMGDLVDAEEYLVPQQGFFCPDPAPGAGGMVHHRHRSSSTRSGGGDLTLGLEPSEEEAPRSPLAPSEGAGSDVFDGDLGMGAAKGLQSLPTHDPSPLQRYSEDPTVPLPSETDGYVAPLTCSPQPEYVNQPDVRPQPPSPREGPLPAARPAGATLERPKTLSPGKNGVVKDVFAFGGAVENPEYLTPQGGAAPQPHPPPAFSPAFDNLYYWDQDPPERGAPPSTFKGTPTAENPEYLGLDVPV

Turning to `CCC(C)(C(=O)NC1CCCCC1)N(Cc1ccco1)C(=O)c1cnccn1` (stereo not given), the viability is 82% in assay [1]; 82% (inactive) in assay [3]; 88.7% (inactive) in assay [4]; 97.5% (inactive) in assay [5]; 89.2% in assay [6] (setting [9]); 97.5% in assay [6] (setting [10]). Moreover, in assay [2], the Her2 level is 98% (inactive). Further, the differential viability (reversal) in assay [6] (H69AR cells + 2 uM doxorubicin) was 8.25% (inactive). The values for the inhibition in assay [7] and in assay [8] were -0.78% (inactive) and -3.77% (inactive), respectively.

For the compound `CC1CN(c2nc(-c3ccccc3)nc3ccccc23)CC(C)O1` (stereo not given), the viability in assay [1] is 91%; in assay [3], 91% (inactive); in assay [4], 88.2% (inactive); in assay [5] it was 85.4% (inactive); in assay [6] (setting [9]), 80.9%; in assay [6] (setting [10]) it was 85.4%. For the same compound, in assay [2], the Her2 level was 134% (inactive). Besides, the differential viability (reversal) in assay [6] (H69AR cells + 2 uM doxorubicin) is 4.54% (inactive). The inhibition in assay [7] was -3.72% (inactive); in assay [8], -5.67% (inactive).

For the compound `CCN(C(=O)c1cc2cc3ccc(C)cc3nc2o1)c1ccc(OC)cc1`, the viability was 85.5% in assay [1]; 85.5% (inactive) in assay [3]; 61% (inactive) in assay [4]; 83.1% (inactive) in assay [5]; 96% in assay [6] (setting [9]); 83.1% in assay [6] (setting [10]). Further, the Her2 level in assay [2] is 99.5% (inactive). The differential viability (reversal) in assay [6] (H69AR cells + 2 uM doxorubicin) was -12.9% (inactive). Further, the inhibition in assay [7] was -6.27% (inactive); in assay [8] it was -6.39% (inactive).

Turning to `O=C(C1CCCN(S(=O)(=O)c2cnc[nH]2)C1)N1CCN(c2ccc(Cl)cc2)CC1` (stereo not given), the viability in assay [1] was 85.5%; in assay [3] it was 85.5% (inactive); in assay [4], 110% (inactive); in assay [5], 111% (inactive); in assay [6] (setting [9]), 96%; in assay [6] (setting [10]), 111%. Moreover, the Her2 level in assay [2] is 93% (inactive). Besides, in assay [6] (H69AR cells + 2 uM doxorubicin), the differential viability (reversal) is 14.8% (inactive). Also, the inhibition in assay [7] is -0.13% (inactive); in assay [8] it was -4.92% (inactive).

As to `CCOC(=O)c1ccccc1NC(=O)c1cc2sccc2n1C`, the viability was 90% in assay [1]; 90% (inactive) in assay [3]; 70.5% (inactive) in assay [4]; 81% (inactive) in assay [5]; 77% in assay [6] (setting [9]); 81% in assay [6] (setting [10]). For the same compound, the Her2 level in assay [2] is 96% (inactive). Also, in assay [6] (H69AR cells + 2 uM doxorubicin), the differential viability (reversal) was 3.9% (inactive). Moreover, the inhibition in assay [7] was 1.23% (inactive); in assay [8] it was -2.38% (inactive).

`COC(=O)c1ccc(C2NC(C(=O)O)CS2)cc1` (stereo not given): the viability in assay [1] was 132%; in assay [3], 132% (inactive); in assay [4] it was 102% (inactive); in assay [5], 89% (inactive); in assay [6] (setting [9]) it was 97.3%; in assay [6] (setting [10]), 89%. For the same compound, the Her2 level in assay [2] was 103% (inactive). Further, in assay [6] (H69AR cells + 2 uM doxorubicin), the differential viability (reversal) is -8.38% (inactive). Further, the inhibition in assay [7] is -0.79% (inactive); in assay [8] it was 3.02% (inactive).

Consider `COc1cc(OC)cc(-c2nnc(SCC(=O)Nc3cc(C)on3)o2)c1`, for which the viability in assay [1] is 92.5%; in assay [3] it was 92.5% (inactive); in assay [4], 82.7% (inactive); in assay [5] it was 79.6% (inactive); in assay [6] (setting [9]), 87.6%; in assay [6] (setting [10]) it was 79.6%. Besides, in assay [2], the Her2 level is 81% (inactive). For the same compound, in assay [6] (H69AR cells + 2 uM doxorubicin), the differential viability (reversal) was -7.97% (inactive). Further, the inhibition in assay [7] was -5.53% (inactive); in assay [8], -4.33% (inactive).

Regarding `Cc1cc(C)n2cc(CSCc3ccco3)nc2n1`, the viability was 97% in assay [1]; 97% (inactive) in assay [3]; 113% (inactive) in assay [4]; 95.2% (inactive) in assay [5]; 86.4% in assay [6] (setting [9]); 95.2% in assay [6] (setting [10]). Besides, the Her2 level in assay [2] was 83% (inactive). For the same compound, the differential viability (reversal) in assay [6] (H69AR cells + 2 uM doxorubicin) was 8.73% (inactive). In addition, the inhibition is -7.16% (inactive) in assay [7] and 0.83% (inactive) in assay [8].

Turning to `O=C(CNc1ccc(Oc2ccccc2)cc1)N1CCOCC1`, the viability is 92.5% in assay [1]; 92.5% (inactive) in assay [3]; 92.1% (inactive) in assay [4]; 105% (inactive) in assay [5]; 100% in assay [6] (setting [9]); 105% in assay [6] (setting [10]). Also, in assay [2], the Her2 level is 95.5% (inactive). In addition, the differential viability (reversal) in assay [6] (H69AR cells + 2 uM doxorubicin) is 4.96% (inactive). Moreover, the inhibition is -7.81% (inactive) in assay [7] and 6.98% (inactive) in assay [8].

On to `Cc1ccc2ncnc(NCCCN3CCOCC3)c2c1`, for which the viability was 98.5% in assay [1]; 98.5% (inactive) in assay [3]; 91.4% (inactive) in assay [4]; 101% (inactive) in assay [5]; 102% in assay [6] (setting [9]); 101% in assay [6] (setting [10]). Also, in assay [2], the Her2 level was 120% (inactive). Further, the differential viability (reversal) in assay [6] (H69AR cells + 2 uM doxorubicin) is -0.115% (inactive). The inhibition in assay [7] was -0.79% (inactive); in assay [8] it was 5.41% (inactive).

In the case of `Cc1ncc(CO)c2c1OC(C)(C)OC2`, the viability in assay [1] is 95.5%; in assay [3] it was 95.5% (inactive); in assay [4], 92.8% (inactive); in assay [5] it was 93.5% (inactive); in assay [6] (setting [9]) it was 89%; in assay [6] (setting [10]), 93.5%. Also, the Her2 level in assay [2] was 104% (inactive). Besides, the differential viability (reversal) in assay [6] (H69AR cells + 2 uM doxorubicin) was 4.48% (inactive). Besides, the inhibition in assay [7] was -5.79% (inactive); in assay [8] it was -0.91% (inactive).

On to `CCCCN(C)C(=O)CS(=O)(=O)Cc1nc(-c2cccc(OC)c2)oc1C`, for which the viability in assay [1] is 94%; in assay [3], 94% (inactive); in assay [4] it was 94.8% (inactive); in assay [5] it was 99.9% (inactive); in assay [6] (setting [9]) it was 84.2%; in assay [6] (setting [10]), 99.9%. Moreover, the Her2 level in assay [2] is 114% (inactive). Further, the differential viability (reversal) in assay [6] (H69AR cells + 2 uM doxorubicin) was 15.6% (inactive). Further, the inhibition in assay [7] was -4.4% (inactive); in assay [8], 3.11% (inactive).

Consider `O=C(NCc1cccnc1)C1CCCN(S(=O)(=O)c2ccc(Cl)cc2)C1` (stereo not given), for which the viability is 102% in assay [1]; 102% (inactive) in assay [3]; 77.1% (inactive) in assay [4]; 86.9% (inactive) in assay [5]; 84.9% in assay [6] (setting [9]); 86.9% in assay [6] (setting [10]). Besides, in assay [2], the Her2 level was 96% (inactive). Further, the differential viability (reversal) in assay [6] (H69AR cells + 2 uM doxorubicin) was 1.95% (inactive). In addition, the inhibition is -2.57% (inactive) in assay [7] and -1.75% (inactive) in assay [8].

Take `CN(C)S(=O)(=O)NC(c1ccccc1)c1ccccc1`: the viability in assay [1] is 93%; in assay [3], 93% (inactive); in assay [4], 105% (inactive); in assay [5], 105% (inactive); in assay [6] (setting [9]), 88.9%; in assay [6] (setting [10]), 105%. Further, the Her2 level in assay [2] was 97% (inactive). Also, the differential viability (reversal) in assay [6] (H69AR cells + 2 uM doxorubicin) is 15.6% (inactive). Also, the inhibition is -8% (inactive) in assay [7] and -2.38% (inactive) in assay [8].

Take `CCOCCCNC(=O)C1CCC(=O)N1CCc1ccccc1` (stereo not given): the viability was 100% in assay [1]; 100% (inactive) in assay [3]; 84.7% (inactive) in assay [4]; 98.3% (inactive) in assay [5]; 111% in assay [6] (setting [9]); 98.3% in assay [6] (setting [10]). In addition, the Her2 level in assay [2] is 95.5% (inactive). Further, the differential viability (reversal) in assay [6] (H69AR cells + 2 uM doxorubicin) is -12.8% (inactive). Besides, the values for the inhibition in assay [7] and in assay [8] were -3.42% (inactive) and -5.32% (inactive), respectively.
